Measured values as given in PubChem BioAssay.
Records with an inconclusive call do not appear.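 Rule for the calls, unless noted: active = inhibition over a set limit, the all-compound mean plus 3 SD, in both replicate runs; inconclusive = over that limit in just one replicate run; inactive = at or under that limit in both runs.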

Experiments:
[1] = OD615 S. cerevisiae growth inhibition, permissive medium, pilot counter-assay, permissive growth control for S. cerevisiae lifespan shortening project (AID 705;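 active = growth inhibition above 25% in both replicates, a cutoff set 3 SD above the mean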); conditions: OD615, 24 h, at 10 µM, active compounds read high
How it was run: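 Material: engineered DeaD yeast; Compound: one dose 10 µM, DMSO 0.25% final; Detection: absorbance (optical density) at 615 nm; Buffer or medium: permissive raffinose/galactose medium; Timing: 24 h exposure, 30 °C.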

[2] = Restrictive medium S. cerevisiae growth inhibition, OD615, pilot screen of yeast lifespan reduction project, restrictive growth control (AID 706;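 active = growth inhibition above a set limit, 3 SD over mean compound inhibition, in both replicates, cut at about 43% in these data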;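 note: modified DeaD lifespan yeast strain shifted to restrictive glucose medium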); conditions: OD615, 48 h, at 10 µM, active compounds read high
How it was run: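 Buffer or medium: restrictive glucose medium (CSMM-D); test system: modified S. cerevisiae; doses: single dose of 10 µM compound final, 0.25% DMSO; schedule: 48 h compound exposure at 30 °C; detection: absorbance (optical density) measured at 615 nm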

[3] = viability gain of MRP-1-high H69AR cells under doxorubicin, pilot screen, MRP-1 activator project, CellTiter-Glo, duplicate (AID 807;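 active = viability increase at or above a cutoff of the median across tested compounds plus 3 SD, cut at about 8.5% in these data, passing the limit was not always enough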;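 note: compound pretreatment 18-22 h then 72 h combined with doxorubicin; 0% = doxorubicin alone and 100% = vehicle without doxorubicin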); conditions: H69AR viability with doxorubicin, CellTiter-Glo luminescence; at 10 µM; active compounds read high
[4] = growth suppression of beta-catenin knockout HCT116, pilot screen, human colon tumor cells (AID 823;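 active = cell viability at or below a set limit in both duplicate runs, the limit being the all-compound median minus 4 SD, cut at about 23% in these data, passing the limit was not always enough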;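 note: 0% = wells killed by 20 µM Hyamine and 100% = untreated DMSO cell wells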); conditions: CellTiter-Glo, 60 h, at 10 µM, active compounds read low
[5] = growth suppression of PTEN-deleted HCT116, pilot screen, cell-based, HCT116 clonal line, CellTiter-Glo (AID 824;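 active = viability at or below 27.92% in each of two runs, the all-compound median minus 4 SD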;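 note: 0% = 20 µM Hyamine control and 100% = vehicle cell control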); conditions: 60 h, at 10 µM, active compounds read low
[6] = inhibitors of the yeast RAM network, pilot screen, dse1pr::URA3 reporter, 5-FOA selection (AID 869);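 note: 0% = DMSO wells with no growth and 100% = 10 µM 1-NA-PP1 with full growth; RAM network block rescues cells from 5-FOA so hits raise OD615 growth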; conditions: S. cerevisiae dse1pr::URA3 5-FOA growth, OD615, 2 d; at 10 µM; active compounds read high; strain carries analog-sensitive mutant Cbk1 kinase
[7] = RAM signaling pathway blockade in yeast – S. cerevisiae, Pdr1DBD-CYC8 efflux-inhibited sensitized strain, primary screen (AID 1298;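 active = RAM network inhibition above 8.4% in each of two replicates, 3 SD over the compound average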;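 note: 0% = DMSO untreated cells without growth and 100% = 10 µM 1-NA-PP1 full growth; higher means more yeast growth rescued from 5-FOA killing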); conditions: S. cerevisiae cbk1-as DSE1-URA3 strain, 5-FOA growth OD615, 2 d; at 50 µM; active compounds read high

COc1cccc(C2NC(CCSC)(C(=O)O)C3C(=O)N(C(C)C)C(=O)C23)c1O (configuration not stated)
inactive: growth inhibition [1] -1.2% | growth inhibition [2] 8% | viability increase [3] 0.13% | viability [4] 95% | viability [5] 97.2% | inhibition [6] 1.93% | RAM network inhibition [7] -1.51%

Cc1nn(-c2ccccc2)c2sc(C(=O)OCN3C(=O)c4ccccc4C3=O)cc12
inactive: growth inhibition [1] -8.01% | growth inhibition [2] -6.25% | viability increase [3] -3.32% | viability [4] 83.6% | viability [5] 85.2% | inhibition [6] 2.55% | RAM network inhibition [7] 4.24%

CC(=O)c1ccc(-n2nncc2C)cc1
inactive: growth inhibition [1] -4.02% | growth inhibition [2] -11.6% | viability increase [3] -3.63% | viability [4] 108% | viability [5] 95.6% | inhibition [6] 0.965% | RAM network inhibition [7] 2.75%

CCC(=O)N=c1sc2cc(F)cc(F)c2n1C
inactive: growth inhibition [1] -6.05% | growth inhibition [2] -7.75% | viability increase [3] -5.39% | viability [4] 93.4% | viability [5] 87.8% | inhibition [6] 1.4% | RAM network inhibition [7] 3.13%

CCOC(=O)Cn1c(C)cc(=O)c2cccc(C)c21
inactive: growth inhibition [1] -19.8% | growth inhibition [2] -12.9% | viability increase [3] 0.49% | viability [4] 92% | viability [5] 96.9% | inhibition [6] 0.035% | RAM network inhibition [7] 1.15%

Cc1c(C(=O)NCc2ccco2)sc2nc(-c3ccccc3)cn12
inactive: growth inhibition [1] 3.59% | growth inhibition [2] 10.2% | viability increase [3] -4.77% | viability [4] 78.6% | viability [5] 67.3% | inhibition [6] 0.04% | RAM network inhibition [7] 2.7%

O=C(Cn1ncc2c(=O)oc3ccccc3c21)N1CCCN(Cc2ccccc2F)C1
inactive: growth inhibition [1] -3.74% | growth inhibition [2] 2.98% | viability increase [3] -3.74% | viability [4] 101% | viability [5] 94.1% | inhibition [6] 1.55% | RAM network inhibition [7] 1.79%

CN1CCN(Cc2ccc(OCc3ccccc3)cc2)CC1
inactive: growth inhibition [1] -3.27% | growth inhibition [2] -1.79% | viability increase [3] -2.45% | viability [4] 88.1% | viability [5] 91.4% | inhibition [6] -0.965% | RAM network inhibition [7] -0.47%

COc1ccc(C(=O)N(Cc2nc(-c3ccc(C)cc3)no2)C(C)C)cc1OC
inactive: growth inhibition [1] -12.1% | growth inhibition [2] -6.13% | viability increase [3] 1.37% | viability [4] 93.6% | viability [5] 79.3% | inhibition [6] 3.8% | RAM network inhibition [7] 5.36%

O=C(Nc1ccc(N2CCCCC2)cc1)c1cncc(Br)c1
inactive: growth inhibition [1] 5.98% | growth inhibition [2] 15.3% | viability increase [3] -4.57% | viability [4] 100% | viability [5] 96.8% | inhibition [6] 1.98% | RAM network inhibition [7] 5.26%

c1ccc(CSc2nnc(-c3ccncc3)o2)cc1
inactive: growth inhibition [1] -3.77% | growth inhibition [2] 9.8% | viability increase [3] -2.83% | viability [4] 109% | viability [5] 96.3% | inhibition [6] 0.73% | RAM network inhibition [7] 1.96%

CCN(CCNS(=O)(=O)c1ccc2[nH]c(=O)sc2c1)c1ccccc1
inactive: growth inhibition [1] 0.725% | growth inhibition [2] 13% | viability increase [3] -1.31% | viability [4] 99% | viability [5] 87.6% | inhibition [6] 0.01% | RAM network inhibition [7] 2.83%

CC(C)C12CN3CC(C(C)C)(CN(C1)C31C(=O)Nc3ccccc31)C2=O (configuration not stated)
inactive: growth inhibition [1] -16.5% | growth inhibition [2] -17.8% | viability increase [3] -0.6% | viability [4] 90.3% | viability [5] 101% | inhibition [6] 1.05% | RAM network inhibition [7] 3.39%

COc1ccc(S(=O)(=O)N2CCN(c3cccc(C)c3C)CC2)cc1
inactive: growth inhibition [1] -16.7% | growth inhibition [2] -13.3% | viability increase [3] 1.83% | viability [4] 97.9% | viability [5] 90.5% | inhibition [6] 1.02% | RAM network inhibition [7] 2.58%

CCOc1ccc2nc(NC(=O)Nc3cccs3)sc2c1
inactive: growth inhibition [1] -10.4% | growth inhibition [2] -19.9% | viability increase [3] -3.88% | viability [4] 40.1% | viability [5] 31.6% | inhibition [6] 1.08% | RAM network inhibition [7] 0.79%

O=C(CCc1ccccc1)N1CCN(CCO)CC1
inactive: growth inhibition [1] -4.45% | growth inhibition [2] 9.8% | viability increase [3] 0.6% | viability [4] 101% | viability [5] 110% | inhibition [6] 0.715% | RAM network inhibition [7] 3.71%

COc1ccc(C(=O)Nc2cc3c(cc2C#N)OCO3)cc1S(=O)(=O)N1CCN(C)CC1
inactive: growth inhibition [1] -18.3% | growth inhibition [2] -21.2% | viability increase [3] 1.53% | viability [4] 100% | viability [5] 101% | inhibition [6] 0.975% | RAM network inhibition [7] 5.27%

CC(=O)C1=C(C)NC(SCC(N)=O)=C(C#N)C1c1cccnc1 (configuration not stated)
inactive: growth inhibition [1] 6.58% | growth inhibition [2] 20.8% | viability increase [3] 1.67% | viability [4] 104% | viability [5] 101% | inhibition [6] 1.12% | RAM network inhibition [7] 1.65%

O=C(Nc1cccc(F)c1)c1ccc(S(=O)(=O)N2CCOCC2)cc1
inactive: growth inhibition [1] -17% | growth inhibition [2] -7.46% | viability increase [3] -2.24% | viability [4] 98.3% | viability [5] 99.6% | inhibition [6] 1.13% | RAM network inhibition [7] -1.21%

NC(=O)c1ccsc1NC(=O)c1cccs1
inactive: growth inhibition [1] -5% | growth inhibition [2] -5.65% | viability increase [3] -2.23% | viability [4] 104% | viability [5] 92.8% | inhibition [6] 1.59% | RAM network inhibition [7] 0.37%

COc1ccc(-n2nc3c(c2NC(=O)c2ccc(Br)cc2)CS(=O)C3)cc1 (configuration not stated)
inactive: growth inhibition [1] -4.15% | growth inhibition [2] 4.82% | viability increase [3] -2.41% | viability [4] 85.3% | viability [5] 91.5% | inhibition [6] 0.805% | RAM network inhibition [7] 2.87%

CC(=O)C(C)Oc1ccc2c3c(c(=O)oc2c1)CCCC3 (configuration not stated)
inactive: growth inhibition [1] -6.26% | growth inhibition [2] 9.38% | viability increase [3] 0.37% | viability [4] 93% | viability [5] 91.1% | inhibition [6] 2.3% | RAM network inhibition [7] 0.72%

Cc1ccc(C(=O)NCCCn2ccnc2)o1
inactive: growth inhibition [1] -1.7% | growth inhibition [2] -6.83% | viability increase [3] 0.23% | viability [4] 101% | viability [5] 97.8% | inhibition [6] -0.265% | RAM network inhibition [7] 3.73%

COc1ccc2oc(C(=O)C3CC3)c(NC(=O)CCCN3C(=O)c4ccccc4C3=O)c2c1
inactive: growth inhibition [1] 2.6% | growth inhibition [2] 6.11% | viability increase [3] -3.63% | viability [4] 102% | viability [5] 93.6% | inhibition [6] 0.995% | RAM network inhibition [7] 3.53%

Cc1ccc2c(c1)NC(=O)C(CC(=O)NCCCN1CCCCC1C)O2 (configuration not stated)
inactive: growth inhibition [1] 6.71% | growth inhibition [2] 8.33% | viability increase [3] -1.72% | viability [4] 101% | viability [5] 101% | inhibition [6] -0.48% | RAM network inhibition [7] 1.25%

CCCCCSc1nc2c(c(=O)[nH]c(=O)n2C)n1CCc1ccccc1
inactive: growth inhibition [1] -3.08% | growth inhibition [2] -4.46% | viability increase [3] -1.88% | viability [4] 69.6% | viability [5] 87% | inhibition [6] 2.75% | RAM network inhibition [7] 8.01%

Cc1cc(N2CCOCC2)nc2cc(O)ccc12
inactive: growth inhibition [1] -10.3% | growth inhibition [2] -15.5% | viability increase [3] -1.02% | viability [4] 97.4% | viability [5] 87.6% | inhibition [6] 1.31% | RAM network inhibition [7] 5.97%

CCOC(=O)c1c(C)n(C)c2ccc(OCC(O)CN3CCCCCC3)cc12 (configuration not stated)
inactive: growth inhibition [1] -0.855% | growth inhibition [2] -3.17% | viability increase [3] -5.4% | viability [4] 61.5% | viability [5] 62.5% | inhibition [6] 0.77% | RAM network inhibition [7] 2.14%

CCOC(=O)c1c(NC(=O)CN2CCCCC2)sc2c1CCCC2O (configuration not stated)
inactive: growth inhibition [1] -10.4% | growth inhibition [2] -0.48% | viability increase [3] -4.26% | viability [4] 70.3% | viability [5] 65.2% | inhibition [6] -0.195% | RAM network inhibition [7] 4.1%

O=C(Cn1ncc2c(=O)oc3ccccc3c21)NCCN1CCN(c2ccccc2F)CC1
inactive: growth inhibition [1] 1.82% | growth inhibition [2] -16.2% | viability increase [3] -0.78% | viability [4] 92.8% | viability [5] 91.5% | inhibition [6] 0.705% | RAM network inhibition [7] 1.34%

Cc1cc(NS(=O)(=O)c2ccc(NC(=O)Nc3ccccc3)cc2)no1
inactive: growth inhibition [1] 4.26% | growth inhibition [2] -7.87% | viability increase [3] 1.41% | viability [4] 101% | viability [5] 103% | inhibition [6] 1.92% | RAM network inhibition [7] 1.02%

O=C1c2ccccc2C(=O)N1CCCc1nc2ccccc2c(=O)n1-c1cccnc1
inactive: growth inhibition [1] -1.63% | growth inhibition [2] 7.23% | viability increase [3] -3.29% | viability [4] 93.1% | viability [5] 90.8% | inhibition [6] 2.07% | RAM network inhibition [7] 2.78%

COc1ccc(OC)c(NC(=O)Nc2nnc(N3CCC(C)CC3)s2)c1
inactive: growth inhibition [1] -10.7% | growth inhibition [2] -9.16% | viability increase [3] 0.87% | viability [4] 93.1% | viability [5] 92.7% | inhibition [6] 1.01% | RAM network inhibition [7] 2.27%

CCN(CC)CCNC(=O)c1cc2c(=O)n(C)c3ccccc3c2n1C
inactive: growth inhibition [1] -4.52% | growth inhibition [2] -6.67% | viability increase [3] -4.8% | viability [4] 49.8% | viability [5] 51.4% | inhibition [6] 1.88% | RAM network inhibition [7] 0.31%

COc1ccc(C2C=C(c3ccccc3)Nc3nnnn32)cc1 (configuration not stated)
inactive: growth inhibition [1] -5.09% | growth inhibition [2] 5.53% | viability increase [3] 0.19% | viability [4] 95.3% | viability [5] 90.3% | inhibition [6] 0.855% | RAM network inhibition [7] 5.93%

O=C(CSc1nnc(-c2cccnc2)n1Cc1ccco1)c1ccc(Br)cc1
inactive: growth inhibition [1] 1.25% | growth inhibition [2] 32.4% | viability increase [3] -1.99% | viability [4] 79.9% | viability [5] 86.8% | inhibition [6] 0.005% | RAM network inhibition [7] 10%
